Test results reported in ChEMBL document CHEMBL1158155, “Novel hexacyclic camptothecin derivatives. Part 1: synthesis and cytotoxicity of camptothecins with an A-ring fused 1,3-oxazine ring” (Bioorg Med Chem Lett, 2008).

Key:
Type in all cases: functional, cell-based
BXPC-3 = assay: Cytotoxicity against human BXPC3 cells after 4 days by MTT assay; conditions: BXPC-3, 96 h
Outline: (§1)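 Panel of nine human cancer lines tested in parallel: BXPC-3 (pancreatic), NCI-446 (lung), MCF-7 (breast), HEPG-2 (liver), A549 (lung), A2780 (ovarian), Bel7402 (liver), HT-29 (colon), and KB (epidermoid carcinoma of nasopharynx). Cells were exposed for 4 days of incubation, viability was read by MTT, and values were expressed as the doses required for the response.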

[1] = Cytotoxicity against human NCI446 cells after 4 days by MTT assay; conditions: NCI446, 96 h; outline: as §1
HepG2 = assay: Cytotoxicity against human HepG2 cells after 4 days by MTT assay; conditions: HepG2, 96 h; outline: as §1
A549 = assay: Cytotoxicity against human A549 cells after 4 days by MTT assay; conditions: A549, 96 h; outline: as §1
A2780 = assay: Cytotoxicity against human A2780 cells after 4 days by MTT assay; conditions: A2780, 96 h; outline: as §1
Bel-7402 = assay: Cytotoxicity against human BEL-7402 cells after 4 days by MTT assay; conditions: Bel-7402, 96 h; outline: as §1
HT-29 = assay: Cytotoxicity against human HT29 cells after 4 days by MTT assay; conditions: HT-29, 96 h; outline: as §1
KB = assay: Cytotoxicity against human KB cells after 4 days by MTT assay; conditions: 96 h; outline: as §1
MCF7 = assay: Cytotoxicity against human MCF7 cells after 4 days by MTT assay; conditions: MCF7, 96 h; outline: as §1

Compound | IC50 (BXPC-3) [nM] | IC50 [1] [nM] | IC50 (HepG2) [nM] | IC50 (A549) [nM] | IC50 (A2780) [nM] | IC50 (Bel-7402) [nM] | IC50 (HT-29) [nM] | IC50 (KB) [nM] | IC50 (MCF7) [nM]
CCCN1COc2ccc3nc4c(cc3c2C1)Cn1c-4cc2c(c1=O)COC(=O)[C@]2(O)CC | 150 | 3900 | 10 | 110 | 90 | 1430 | 180 | 670 | 
CCN1COc2ccc3nc4c(cc3c2C1)Cn1c-4cc2c(c1=O)COC(=O)[C@]2(O)CC | 190 | 230 | 50 | 160 | 120 | 810 | 140 | 120 | 210
CC[C@@]1(O)C(=O)OCc2c1cc1n(c2=O)Cc2cc3c4c(ccc3nc2-1)OCN(Cc1ccc(OC)cc1)C4 | 1240 | 56800 | 1470 | 30 | 17600 | 9580 | 1680 | 80 | 
CC[C@@]1(O)C(=O)OCc2c1cc1n(c2=O)Cc2cc3c4c(ccc3nc2-1)OCN(Cc1ccccc1)C4 | 210 | 6230 | 110 | 80 | 910 | 1580 | 100 | 40 | 1600
CC[C@@]1(O)C(=O)OCc2c1cc1n(c2=O)Cc2cc3c4c(ccc3nc2-1)OCN(c1ccccc1C)C4 | 530 | 1140 | 180 | 1210 | 4260 | 6000 | 220 | 60 | 
CC[C@@]1(O)C(=O)OCc2c1cc1n(c2=O)Cc2cc3c4c(ccc3nc2-1)OCN(c1cccc(C)c1)C4 | 580 | 7030 | 930 | 420 | 850 | 5430 | 340 | 40 | 
CC[C@@]1(O)C(=O)OCc2c1cc1n(c2=O)Cc2cc3c4c(ccc3nc2-1)OCN(c1ccc(C)cc1)C4 | 2050 | 9390 |  | 570 | 2160 | 3860 | 530 | 340 | 1640
CC[C@@]1(O)C(=O)OCc2c1cc1n(c2=O)Cc2cc3c4c(ccc3nc2-1)OCN(c1ccccc1OC)C4 | 3340 |  | 130 | 720 | 2990 | 2230 | 310 | 290 | 1400
CC[C@@]1(O)C(=O)OCc2c1cc1n(c2=O)Cc2cc3c4c(ccc3nc2-1)OCN(c1ccc(F)cc1F)C4 | 1570 |  | 550 | 390 | 2070 | 4700 | 620 | 660 | 4480
CC[C@@]1(O)C(=O)OCc2c1cc1n(c2=O)Cc2cc3c4c(ccc3nc2-1)OCN(c1ccccc1Cl)C4 | 890 | 19200 |  | 450 | 4100 | 15200 | 1050 | 330 | 2000
CC[C@@]1(O)C(=O)OCc2c1cc1n(c2=O)Cc2cc3c4c(ccc3nc2-1)OCN(c1ccc(Cl)cc1)C4 | 510 |  | 170 | 310 | 820 | 16300 | 210 | 230 | 5000
CC[C@@]1(O)C(=O)OCc2c1cc1n(c2=O)Cc2cc3c4c(ccc3nc2-1)OCN(c1ccc(F)c(F)c1F)C4 | 120 |  |  | 280 | 1070 | 13100 | 620 | 280 | 2590
CC[C@@]1(O)C(=O)OCc2c1cc1n(c2=O)Cc2cc3c4c(ccc3nc2-1)OCN(c1ccc(F)c(Cl)c1)C4 | 920 |  | 180 | 560 | 3100 | 3060 | 1130 | 620 | 9510
CC[C@@]1(O)C(=O)OCc2c1cc1n(c2=O)Cc2cc3c4c(ccc3nc2-1)OCN(Cc1ccc(F)cc1)C4 | 1730 | 43200 | 140 | 120 | 11600 | 5220 | 1190 | 60 | 650
CC[C@@]1(O)C(=O)OCc2c1cc1n(c2=O)Cc2cc3c4c(ccc3nc2-1)OCN(C)C4 | 480 | 37300 | 640 | 410 | 530 | 1670 | 690 | 670 | 4520
CCCCN1COc2ccc3nc4c(cc3c2C1)Cn1c-4cc2c(c1=O)COC(=O)[C@]2(O)CC | 970 | 10100 | 350 | 200 | 3190 | 4010 | 130 | 90 | 550
CC[C@@]1(O)C(=O)OCc2c1cc1n(c2=O)Cc2cc3c4c(ccc3nc2-1)OCN(c1ccc(OC)cc1)C4 | 420 | 14400 | 120 | 270 | 1120 | 4990 | 310 | 230 | 
CC[C@@]1(O)C(=O)OCc2c1cc1n(c2=O)Cc2cc3c4c(ccc3nc2-1)OCN(c1ccccc1)C4 | 190 |  | 30 | 770 | 3430 | 7130 | 480 | 670 | 2750
CC[C@@]1(O)C(=O)OCc2c1cc1n(c2=O)Cc2cc3ccccc3nc2-1 [CAMPTOTHECIN] | 240 | 3280 | 130 | 10 | 200 | 170 | 90 | 3 | 200
CC[C@@]1(O)C(=O)OCc2c1cc1n(c2=O)Cc2cc3c(CN(C)C)c(O)ccc3nc2-1 [TOPOTECAN] | 620 | 10100 |  | 220 | 3350 | 3130 | 880 | 220 | 1200
